Results: ChEMBL document CHEMBL3421565, “β-D-2'-C-Methyl-2,6-diaminopurine Ribonucleoside Phosphoramidates are Potent and Selective Inhibitors of Hepatitis C Virus (HCV) and Are Bioconverted Intracellularly to Bioactive 2,6-Diaminopurine and Guanosine 5'-Triphosphate Forms” (J Med Chem, 2015)
Active and inactive are the calls of the source. No cut-off for these calls is given here.

Experiments:
[1] = system: CCRF-CEM; assay: (§1) Cytotoxicity against human CEM cells assessed as reduction in cell viability incubated for 5 days by Cell-titer 96 aqueous one solution cell proliferation assay; type: cell-based; settings: ccrf-cem, 120 h
[2] = system: Hepatitis C virus; assay: Antiviral activity against HCV infected in human HuH7 cells assessed as reduction in replicon RNA levels incubated for 5 days by RT-PCR assay; type: functional, organism-based, Hepacivirus hominis; settings: Huh-7, 120 h
Method in brief: (§2)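 Huh-7 clone B cells carrying HCV replicon RNA, seeded at 3000 cells/well; compounds added in dose response in triplicate right after seeding. Incubated 5 days at 37 °C, 5% CO₂. Total RNA extracted; replicon RNA and rRNA internal control co-amplified by one-step multiplex real-time RT-PCR. Antiviral effect taken as ΔCt versus no-drug control; cytotoxicity read from rRNA reduction.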

[3] = Cytotoxicity against human HuH7 cells assessed as reduction in rRNA levels incubated for 5 days by RT-PCR assay; type: cell-based, Huh-7; settings: for CC50: huh-7, 120 h; method in brief: as §2
[4] = system: PBMC; assay: (§3) Cytotoxicity against human PBMC assessed as reduction in cell viability incubated for 5 days by Cell-titer 96 aqueous one solution cell proliferation assay; type: cell-based; settings: pbmc, 120 h
[5] = system: Vero; assay: (§4) Cytotoxicity against African green monkey Vero cells assessed as reduction in cell viability incubated for 5 days by Cell-titer 96 aqueous one solution cell proliferation assay; type: cell-based; settings: chlorocebus sabaeus, vero, 120 h
[6] = system: HepG2; assay: Mitochondrial toxicity in human HepG2 cells assessed as effect on mitochondrial cytochrome c oxidase subunit 2 DNA level incubated for 14 days by real-time PCR method; type: cell-based; settings: hepg2, 336 h
Method in brief: (§5)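 HepG2 cells in DMEM with 4.5 g/L glucose and 10% heat-inactivated FBS, seeded at 5000 cells/well on collagen; compounds added 1 day later at final 1–50 μM. Medium and compound renewed every 3–4 days for 14 days; duplicates in two independent experiments. COXII mtDNA and nuclear β-actin DNA measured by real-time PCR, normalised to untreated control; IC₅₀ calculated.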

[7] = system: HepG2; assay: Mitochondrial toxicity in human HepG2 cells assessed as induction of lactic acid levels at 10 uM incubated for 14 days; type: cell-based; settings: hepg2, 336 h
Method in brief: (§6)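 After 14 days of HepG2 exposure to compound (same culture regimen as the mtDNA assay), lactic acid in culture supernatant quantified with a D-/L-lactic acid kit by absorbance. Results expressed as % lactic acid over % nuclear DNA (β-actin control); mean of triplicates from a single plate.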

[8] = system: HepG2; assay: Mitochondrial toxicity in human HepG2 cells assessed as effect on nuclear beta-actin DNA level incubated for 14 days by real-time PCR method; type: cell-based; settings: hepg2, 336 h; method in brief: as §5
[9] = system: HepG2; assay: Mitochondrial toxicity in human HepG2 cells assessed as induction of lactic acid levels at 1 uM incubated for 14 days; type: cell-based; settings: hepg2, 336 h; method in brief: as §6
[10] = system: HepG2; assay: Mitochondrial toxicity in human HepG2 cells assessed as induction of lactic acid levels at 50 uM incubated for 14 days; type: cell-based; settings: hepg2, 336 h; method in brief: as §6
[11] = system: HepG2; assay: Toxicity in human HepG2 cells assessed as increase in cell death at 10 uM; type: cell-based; settings: hepg2, 10 µM
[12] = system: Hepatocyte; assay: (§7) Drug level in human primary hepatocytes treated with 50 uM Ethyl 3-(2-(((R)-(((2R,3R,4R,5R)-5-(2,6-Diamino-9H-purin-9-yl)-3,4-dihydroxy-4-methyltetrahydrofuran-2-yl)methoxy)(((S)-1-ethoxy-1-oxopropan-2-yl)amino)phosphoryl)oxy)phenyl)-propanoate assessed as compound formation incubated for 4 hrs at 37 degC by LC-MS/MS method; type: ADME, cell-based
Method in brief: (§8)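 Freshly plated primary human hepatocytes seeded at 1 × 10⁶ per well and acclimated overnight, then given 50 μM compound for 4 h at 37 °C. After two ice-cold PBS washes, extraction ran overnight at −20 °C in 70% methanol with 20 nM ddATP. Dried extracts went to LC–MS/MS for intracellular metabolites, as three replicates from one plate, ±SD.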

[13] = system: Hepatocyte; assay: (§9) Drug level in human primary hepatocytes treated with 50 uM Isopropyl 3-(2-(((S)-(((2R,3S,4R,5R)-5-(2,6-Diamino-9H-purin-9-yl)-3,4-dihydroxy-4-methyltetrahydrofuran-2-yl)methoxy)-(((S)-1-isopropoxy-1-oxopropan-2-yl)amino)phosphoryl)oxy)-phenyl)propanoate 15c(Sp) and Isopropyl 3-(2-(((R)-(((2R,3S,4R,5R)-5-(2,6-Diamino-9H-purin-9-yl)-3,4-dihydroxy-4-methyltetrahydrofuran-2-yl)methoxy)(((S)-1-isopropoxy-1-oxopropan-2-yl)amino)phosphoryl)oxy)phenyl)propanoate assessed as compound formation incubated for 4 hrs at 37 degC by LC-MS/MS method; type: ADME, cell-based; method in brief: as §8
[14] = as §9, with “HuH7 cells” for “primary hepatocytes”; type: ADME, cell-based; settings: huh-7, 4 h
Method in brief: (§10)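 Huh-7 cells seeded at 1 × 10⁶ per well and exposed to 50 μM compound after attachment, 4 h at 37 °C. Cells washed twice with ice-cold PBS, then extracted overnight at −20 °C in 70% methanol containing 20 nM ddATP. Supernatants were dried and analysed by LC–MS/MS for parent nucleoside and its mono-, di- and triphosphates (pmol/10⁶ cells).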

[15] = system: Hepatocyte; assay: Drug level in human primary hepatocytes treated with 50 uM beta-D-2,6-diaminopurine nucleoside assessed as compound formation incubated for 4 hrs at 37 degC by LC-MS/MS method; type: ADME, cell-based; method in brief: as §8
[16] = system: Hepacivirus hominis; assay: Inhibition of HCV C-terminal His-tagged NS5Bdelta21 enzyme assessed as induction of pausing at sites of GMP incorporation during NS5B-mediated RNA polymerization using [32P]-GpG primer, RNA template and rNTP nucleotide mix incubated for 120 mins by PAGE method
Method in brief: (§11)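 Purified NS5BΔ21 (C-terminal His tag), 1 μM, at 30 °C with 1 μM 20-mer RNA template and 1 μM ³²P-GpG primer. Buffer was 40 mM Tris pH 7.5, 6 mM NaCl, 2 mM MgCl₂. Started with 10 μM NTP mix, 1 μM competing NTP and triphosphate inhibitor at 0–100 μM. Stopped at 120 min with EDTA/formamide. Products run on 20% denaturing PAGE and quantified; IC₅₀ calculated.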

[17] = Drug level in human HuH7 cells treated with 50 uM beta-D-2,6-diaminopurine nucleoside assessed as compound formation incubated for 4 hrs at 37 degC by LC-MS/MS method; type: ADME, cell-based; settings: huh-7, 4 h; method in brief: as §10
[18] = system: Hepacivirus hominis; assay: Inhibition of HCV C-terminal His-tagged NS5Bdelta21 enzyme assessed as reduction in NS5B-mediated RNA polymerization using [32P]-GpG primer, RNA template and rNTP nucleotide mix incubated for 120 mins by PAGE method
Method in brief: as §11, with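 “μM.” for “μM. Stopped at 120 min with EDTA/formamide.”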

[19] = as §7, with “HuH7 cells” for “primary hepatocytes”; type: ADME, cell-based; settings: huh-7, 4 h; method in brief: as §10
[20] = as §1; type: cell-based, CCRF-CEM; settings: CEM cells (CCRF-CEM)
[21] = as §3; type: cell-based; settings: PBMC
[22] = as §4; type: cell-based; settings: chlorocebus sabaeus, Vero cells

Row | Structure (SMILES) | CC50 [1] [µM] | EC50 [2] [µM] | EC90 [2] [µM] | CC50 [3] [µM] | CC50 [4] [µM] | CC50 [5] [µM] | further results
1 | CCOC(=O)CCc1ccccc1OP(=O)(N[C@@H](C)C(=O)OCC)OC[C@H]1O[C@@H](n2cnc3c(N)nc(N)nc32)[C@]2(C)OC(=O)O[C@@H]12 (stereo partly drawn) | > 100 | 2.8 | 8.5 | > 10 | > 100 | > 100 | –
2 | CCOC(=O)CCc1ccccc1O[P@](=O)(N[C@@H](C)C(=O)OC(C)C)OC[C@H]1O[C@@H](n2cnc3c(N)nc(N)nc32)[C@](C)(O)[C@H]1O | > 100 | 4.7 | 9.7 | > 10 | > 100 | – | –
3 | CCOC(=O)[C@H](C)N[P@@](=O)(OC[C@H]1O[C@@H](n2cnc3c(N)nc(N)nc32)[C@](C)(O)[C@H]1O)Oc1ccccc1CCC(=O)OC(C)C | > 100 | 1.4 | 6.9 | – | > 100 | – | –
4 | C[C@@]1(O)[C@H](O)[C@@H](CO)O[C@H]1n1cnc2c(N)nc(N)nc21 | > 100 | 5.4 | > 10 | > 33 | > 100 | > 100 | CC50 [6]: > 50 µM; Activity [7]: 170%; CC50 [8]: > 50 µM; Activity [9]: 110%; Activity [10]: 110%
5 | CCOC(=O)[C@H](C)N[P@](=O)(OC[C@H]1O[C@@H](n2cnc3c(N)nc(N)nc32)[C@](C)(O)[C@H]1O)Oc1ccccc1CCC(=O)OC(C)C | – | 9.1 | 26 | > 10 | – | – | –
6 | CCOC(=O)CCc1ccccc1O[P@@](=O)(N[C@@H](C)C(=O)OC(C)C)OC[C@H]1O[C@@H](n2cnc3c(N)nc(N)nc32)[C@](C)(O)[C@H]1O | – | 2.4 | 8.2 | – | – | > 100 | –
7 | CCOC(=O)CCc1ccccc1OP(=O)(N[C@@H](C)C(=O)OC(C)C)OC[C@H]1O[C@@H](n2cnc3c(N)nc(N)nc32)[C@](C)(O)[C@H]1O (stereo partly drawn) | – | 2.2 | 9 | – | – | – | –
8 | CC(C)OC(=O)CCc1ccccc1O[P@@](=O)(N[C@@H](C)C(=O)OC(C)C)OC[C@H]1O[C@@H](n2cnc3c(N)nc(N)nc32)[C@](C)(O)[C@H]1O | > 100 | 1 | 2.7 | > 10 | – | – | –
9 | CCOC(=O)[C@H](C)NP(=O)(OC[C@H]1O[C@@H](n2cnc3c(N)nc(N)nc32)[C@](C)(O)[C@H]1O)Oc1ccccc1CCC(=O)OC(C)C (stereo partly drawn) | – | 1.7 | 8 | – | – | > 100 | –
10 | CCOC(=O)CCc1ccccc1O[P@](=O)(N[C@@H](C)C(=O)OCC)OC[C@H]1O[C@@H](n2cnc3c(N)nc(N)nc32)[C@](C)(O)[C@H]1O | – | 2.7 | 8.7 | – | > 100 | – | –
11 | COc1nc(N)nc2c1ncn2[C@@H]1O[C@H](COP(=O)(N[C@@H](C)C(=O)OCC(C)(C)C)Oc2cccc3ccccc23)[C@@H](O)[C@@]1(C)O (stereo partly drawn) [BMS-986094] | 8.7 | 0.02 | 0.04 | 0.8 | 4.7 | 14 | CC50 [6]: 4.7 µM; CC50 [8]: < 1 µM; Activity [11]: Toxic; Activity [9]: 190%
12 | Nc1ccn([C@H]2CC[C@@H](CO)O2)c(=O)n1 [ZALCITABINE] | – | – | – | – | – | – | CC50 [6]: < 10 µM; Activity [7]: 220%; CC50 [8]: < 10 µM
13 | CCOC(=O)[C@H](C)NP(=O)(OC[C@H]1O[C@@H](n2cnc3c(N)nc(N)nc32)[C@](C)(O)[C@@H]1O)Oc1ccccc1 (stereo partly drawn) | > 100 | 0.9 | 4 | > 10 | > 100 | > 100 | CC50 [6]: > 50 µM; Activity [7]: 140%; CC50 [8]: > 50 µM; Activity [9]: 100%; Activity [10]: 90%
14 | C[C@@]1(O)[C@H](O)[C@@H](COP(=O)(O)OP(=O)(O)OP(=O)(O)O)O[C@H]1n1cnc2c(=O)[nH]c(N)nc21 [INX-09114] | – | – | – | – | – | – | Drug metabolism [12]: metabolite_detected; Drug metabolism [13]: metabolite_detected; Drug metabolism [14]: metabolite_detected; Drug metabolism [15]: metabolite_detected; inhibition [16]: Active; Drug metabolism [17]: metabolite_detected; inhibition [18]: Dose-dependent effect; Drug metabolism [19]: metabolite_detected
15 | CCOC(=O)CCc1ccccc1OP(=O)(OC[C@H]1O[C@@H](n2cnc3c(N)nc(N)nc32)[C@](C)(O)[C@@H]1O)Oc1ccccc1CCC(=O)OCC | – | > 10 | > 10 | – | – | – | CC50 at 120 h [20]: 25 µM; CC50 at 120 h ([3]; HuH7 cells): > 10 µM; CC50 at 120 h [21]: 64 µM; CC50 at 120 h [22]: 90 µM
16 | Nc1ccn([C@@H]2CS[C@H](CO)O2)c(=O)n1 [LAMIVUDINE] | – | – | – | – | – | – | CC50 [6]: > 10 µM; Activity [7]: 91%; CC50 [8]: > 10 µM
17 | CCOC(=O)CCc1ccccc1OP(=O)(N[C@@H](C)C(=O)OCC)OC[C@H]1O[C@@H](n2cnc3c(N)nc(N)nc32)[C@](C)(O)[C@H]1O (mixture of isomers) | > 100 | 2.3 | 7.3 | > 10 | – | – | –
18 | CC(C)OC(=O)CCc1ccccc1O[P@](=O)(N[C@@H](C)C(=O)OC(C)C)OC[C@H]1O[C@@H](n2cnc3c(N)nc(N)nc32)[C@](C)(O)[C@H]1O | 40 | 0.9 | 2.8 | – | > 100 | – | –
